Reference: ChEMBL document CHEMBL4325864, “Discovery of new potent protein arginine methyltransferase 5 (PRMT5) inhibitors by assembly of key pharmacophores from known inhibitors” (Bioorg Med Chem Lett, 2018)
Calls of active or inactive are those of the source. The calls are words filed in the database; no cut-off is given here.

Legend:
[1] = molecular target: T1, Protein arginine N-methyltransferase 5 (Homo sapiens, UniProt O14744); assay: Inhibition of full-length N-terminal FLAG-tagged PRMT5 (unknown origin) (1 to 637 residues) expressed in baculovirus infected Sf9 insect cells using histone H4 as peptide after 5 hrs in presence of [H3]AdoMet by scintillation proximity assay
[2] = molecular target: T1, Protein arginine N-methyltransferase 5; assay: Inhibition of PRMT5 in human KARPAS422 cells assessed as decrease in symmetric arginine dimethylation of SmD3 after 4 days by Western blot analysis; format: cell-based; conditions: in the assay text read “after 72 h” for “after 4 days”
Procedure, shortened: (§1)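 KARPAS-422 and SU-DHL-4 cells treated across a concentration range; symmetric arginine dimethylation of SmD3 detected by Western blot with symmetric dimethyl arginine (SDMA) antibody.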

[3] = molecular target: T1, Protein arginine N-methyltransferase 5; assay: Inhibition of PRMT5 (unknown origin)
[4] = molecular target: T2, PRMT5/MEP50 complex (Homo sapiens, UniProt O14744); assay: Inhibition of recombinant human N-terminal FLAG-tagged PRMT5 (2 to end residues) /human N-terminal His-tagged MEP50 (2 to end residues) expressed in HEK293F cells pretreated for 15 mins followed by substrate and [3H]-SAM addition measured after 60 mins by scintillation proximity assay; format: cell-based
Procedure, shortened: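 PRMT5 enzymatic inhibition measured by radiometric scintillation proximity assay; IC50 determined.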

[5] = molecular target: T3, Histone-arginine methyltransferase CARM1 (Homo sapiens, UniProt Q86X55); assay: Inhibition of PRMT4 (unknown origin) pretreated for 15 mins followed by substrate and [3H]-SAM addition measured after 60 mins by scintillation proximity assay
T3 sequence (Q86X55 whole entry): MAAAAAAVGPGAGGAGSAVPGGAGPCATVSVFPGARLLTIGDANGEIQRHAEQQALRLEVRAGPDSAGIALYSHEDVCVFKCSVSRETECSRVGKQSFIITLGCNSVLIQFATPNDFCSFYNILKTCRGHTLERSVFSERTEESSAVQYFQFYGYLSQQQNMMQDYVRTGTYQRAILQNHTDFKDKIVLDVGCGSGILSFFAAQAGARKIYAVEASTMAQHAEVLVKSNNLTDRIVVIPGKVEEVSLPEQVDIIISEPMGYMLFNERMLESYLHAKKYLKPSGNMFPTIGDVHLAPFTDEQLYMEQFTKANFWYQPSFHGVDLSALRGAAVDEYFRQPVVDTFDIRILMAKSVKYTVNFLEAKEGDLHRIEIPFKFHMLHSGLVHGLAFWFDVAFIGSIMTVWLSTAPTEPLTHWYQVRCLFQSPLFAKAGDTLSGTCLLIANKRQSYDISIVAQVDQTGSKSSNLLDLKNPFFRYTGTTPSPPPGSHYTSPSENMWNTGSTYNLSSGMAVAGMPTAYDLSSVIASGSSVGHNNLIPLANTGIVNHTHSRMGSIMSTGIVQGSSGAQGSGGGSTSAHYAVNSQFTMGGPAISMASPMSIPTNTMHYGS
Procedure, shortened: (§2)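 PRMT1 and PRMT4 enzyme-inhibition assays used to assess selectivity; IC50 values determined for each enzyme.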

[6] = tested on: KARPAS-422; assay: Antiproliferative activity against human KARPAS422 cells after 4 days by cell titer-glo luminescent cell viability assay; conditions: KARPAS-422, 96 h
[7] = tested on: KARPAS-422; assay: Cell cycle arrest in human KARPAS422 cells assessed as accumulation of cells at G1 phase at 16 uM after 48 hrs by propidium iodide staining-based flow cytometric analysis (reference value: 39.56%); format: functional
[8] = molecular target: T1, Protein arginine N-methyltransferase 5; assay: Competitive inhibition of recombinant human N-terminal FLAG-tagged PRMT5 (2 to end residues) /human N-terminal His-tagged MEP50 (2 to end residues) expressed in HEK293F cells pretreated for 15 mins followed by varying peptide substrate and fixed [3H]-SAM addition measured after 60 mins by scintillation proximity assay; format: cell-based
Procedure, shortened: (§3)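 Mode of inhibition: IC50 values determined by radiometric scintillation proximity assay in the presence of various concentrations of peptide substrate and SAM; experiments performed in triplicate.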

[9] = molecular target: T1, Protein arginine N-methyltransferase 5; assay: Inhibition of PRMT5 in human SU-DHL4 cells assessed as decrease in symmetric arginine dimethylation of SmD3 after 4 days by Western blot analysis; format: cell-based; conditions: in the assay text read “after 72 hrs” for “after 4 days”; procedure, shortened: as §1
[10] = tested on: KARPAS-422; assay: Induction of apoptosis in human KARPAS422 cells assessed as apoptotic cells at 8 uM after 48 hrs by AnnexinV-FITC staining-based flow cytometric analysis (reference value: 4.08%); format: functional
[11] = tested on: KARPAS-422; assay: Cell cycle arrest in human KARPAS422 cells assessed as accumulation of cells at G2/M phase at 4 uM after 48 hrs by propidium iodide staining-based flow cytometric analysis (reference value: 12.64%); format: functional
[12] = tested on: KARPAS-422; assay: Induction of apoptosis in human KARPAS422 cells assessed as viable cells at 16 uM after 48 hrs by AnnexinV-FITC staining-based flow cytometric analysis (reference value: 91.3%); format: functional; conditions: KARPAS-422, 48 h, read-out: Activity
[13] = tested on: KARPAS-422; assay: Cell cycle arrest in human KARPAS422 cells assessed as accumulation of cells at G1 phase at 8 uM after 48 hrs by propidium iodide staining-based flow cytometric analysis (reference value: 39.56%); format: functional
[14] = tested on: KARPAS-422; assay: Cell cycle arrest in human KARPAS422 cells assessed as accumulation of cells at G1 phase at 4 uM after 48 hrs by propidium iodide staining-based flow cytometric analysis (reference value: 39.56%); format: functional
[15] = tested on: KARPAS-422; assay: Induction of apoptosis in human KARPAS422 cells assessed as apoptotic cells at 4 uM after 48 hrs by AnnexinV-FITC staining-based flow cytometric analysis (reference value: 4.08%); format: functional
[16] = tested on: KARPAS-422; assay: Cell cycle arrest in human KARPAS422 cells assessed as accumulation of cells at G2/M phase at 8 uM after 48 hrs by propidium iodide staining-based flow cytometric analysis (reference value: 12.64%); format: functional
[17] = tested on: KARPAS-422; assay: Cell cycle arrest in human KARPAS422 cells assessed as accumulation of cells at S phase at 16 uM after 48 hrs by propidium iodide staining-based flow cytometric analysis (reference value: 47.8%); format: functional
[18] = tested on: KARPAS-422; assay: Cell cycle arrest in human KARPAS422 cells assessed as accumulation of cells at S phase at 8 uM after 48 hrs by propidium iodide staining-based flow cytometric analysis (reference value: 47.8%); format: functional
[19] = molecular target: T2, PRMT5/MEP50 complex; assay: Binding affinity to PRMT5 (unknown origin)/MEP50 (unknown origin) by SPR assay; format: protein-complex assay
Procedure, shortened: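 Direct binding to PRMT5 measured by surface plasmon resonance; equilibrium dissociation constant (KD) derived.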

[20] = molecular target: T1, Protein arginine N-methyltransferase 5; assay: Non-competitive inhibition of recombinant human N-terminal FLAG-tagged PRMT5 (2 to end residues) /human N-terminal His-tagged MEP50 (2 to end residues) expressed in HEK293F cells pretreated for 15 mins followed by fixed peptide substrate and varying [3H]-SAM addition measured after 60 mins by scintillation proximity assay; format: cell-based; procedure, shortened: as §3
[21] = tested on: MV4-11; assay: Antiproliferative activity against human MV4-11 cells after 4 days by cell titer-glo luminescent cell viability assay; conditions: MV4-11, 96 h
[22] = tested on: KARPAS-422; assay: Induction of apoptosis in human KARPAS422 cells after 48 hrs by AnnexinV-FITC staining-based flow cytometric analysis; format: functional, cell-based
[23] = tested on: Pfeiffer; assay: Antiproliferative activity against human Pfeiffer cells after 4 days by cell titer-glo luminescent cell viability assay; conditions: 96 h
[24] = tested on: SUD4; assay: Antiproliferative activity against human SU-DHL4 cells after 4 days by cell titer-glo luminescent cell viability assay; conditions: SU-DHL-4, 96 h
[25] = tested on: KARPAS-422; assay: Cell cycle arrest in human KARPAS422 cells assessed as accumulation of cells at G2/M phase at 16 uM after 48 hrs by propidium iodide staining-based flow cytometric analysis (reference value: 12.64%); format: functional
[26] = tested on: KARPAS-422; assay: Induction of apoptosis in human KARPAS422 cells assessed as necrotic cells at 8 uM after 48 hrs by AnnexinV-FITC staining-based flow cytometric analysis (reference value: 3.20%); format: functional
[27] = tested on: KARPAS-422; assay: Induction of apoptosis in human KARPAS422 cells assessed as necrotic cells at 4 uM after 48 hrs by AnnexinV-FITC staining-based flow cytometric analysis (reference value: 3.20%); format: functional
[28] = tested on: KARPAS-422; assay: Cell cycle arrest in human KARPAS422 cells assessed as accumulation of cells at G1 phase after 48 hrs by propidium iodide staining-based flow cytometric analysis; format: functional
[29] = tested on: KARPAS-422; assay: Induction of apoptosis in human KARPAS422 cells assessed as viable cells at 8 uM after 48 hrs by AnnexinV-FITC staining-based flow cytometric analysis (reference value: 91.3%); format: functional; conditions: KARPAS-422, 48 h, read-out: Activity
[30] = tested on: KARPAS-422; assay: Induction of apoptosis in human KARPAS422 cells assessed as apoptotic cells at 16 uM after 48 hrs by AnnexinV-FITC staining-based flow cytometric analysis (reference value: 4.08%); format: functional
[31] = tested on: KARPAS-422; assay: Induction of apoptosis in human KARPAS422 cells assessed as viable cells at 4 uM after 48 hrs by AnnexinV-FITC staining-based flow cytometric analysis (reference value: 91.3%); format: functional; conditions: KARPAS-422, 48 h, read-out: Activity
[32] = tested on: KARPAS-422; assay: Cell cycle arrest in human KARPAS422 cells assessed as accumulation of cells at S phase at 4 uM after 48 hrs by propidium iodide staining-based flow cytometric analysis (reference value: 47.8%); format: functional
[33] = tested on: KARPAS-422; assay: Induction of apoptosis in human KARPAS422 cells assessed as necrotic cells at 16 uM after 48 hrs by AnnexinV-FITC staining-based flow cytometric analysis (reference value: 3.20%); format: functional
[34] = molecular target: Protein arginine N-methyltransferase 1 (Homo sapiens, UniProt Q99873); assay: Inhibition of PRMT1 (unknown origin) pretreated for 15 mins followed by substrate and [3H]-SAM addition measured after 60 mins by scintillation proximity assay; procedure, shortened: as §2
Protein arginine N-methyltransferase 1, sequence (Q99873 whole entry): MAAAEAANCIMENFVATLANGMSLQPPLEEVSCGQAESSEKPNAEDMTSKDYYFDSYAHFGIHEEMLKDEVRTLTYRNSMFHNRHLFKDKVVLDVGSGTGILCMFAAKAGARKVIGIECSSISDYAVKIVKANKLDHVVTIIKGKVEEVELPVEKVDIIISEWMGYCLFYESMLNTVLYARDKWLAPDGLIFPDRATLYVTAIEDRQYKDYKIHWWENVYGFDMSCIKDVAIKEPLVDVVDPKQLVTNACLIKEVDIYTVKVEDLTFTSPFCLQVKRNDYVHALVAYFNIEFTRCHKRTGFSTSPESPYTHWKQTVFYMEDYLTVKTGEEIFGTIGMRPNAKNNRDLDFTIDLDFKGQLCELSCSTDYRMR

T1 sequence (O14744 whole entry, the tested form may be a part): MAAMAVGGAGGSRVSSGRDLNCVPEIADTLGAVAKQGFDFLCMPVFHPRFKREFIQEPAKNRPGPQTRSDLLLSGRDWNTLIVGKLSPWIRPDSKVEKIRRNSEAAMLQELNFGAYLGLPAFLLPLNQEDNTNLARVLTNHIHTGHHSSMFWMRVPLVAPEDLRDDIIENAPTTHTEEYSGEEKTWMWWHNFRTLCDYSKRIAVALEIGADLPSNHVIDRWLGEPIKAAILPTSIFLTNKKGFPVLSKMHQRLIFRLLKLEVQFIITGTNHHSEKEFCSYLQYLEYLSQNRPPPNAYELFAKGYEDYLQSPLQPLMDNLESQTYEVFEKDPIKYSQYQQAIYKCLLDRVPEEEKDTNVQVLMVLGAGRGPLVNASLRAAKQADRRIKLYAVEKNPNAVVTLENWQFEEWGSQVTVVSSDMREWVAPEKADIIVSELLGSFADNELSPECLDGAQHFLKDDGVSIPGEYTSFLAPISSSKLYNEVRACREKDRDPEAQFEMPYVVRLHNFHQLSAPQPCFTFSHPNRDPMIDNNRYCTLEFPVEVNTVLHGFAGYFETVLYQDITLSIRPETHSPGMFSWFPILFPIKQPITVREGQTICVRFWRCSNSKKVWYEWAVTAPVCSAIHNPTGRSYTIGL
T2 sequence (O14744 whole entry): as the sequence (O14744 whole entry, the tested form may be a part) above
T2 sequence (Q9BQA1 whole entry, further chain): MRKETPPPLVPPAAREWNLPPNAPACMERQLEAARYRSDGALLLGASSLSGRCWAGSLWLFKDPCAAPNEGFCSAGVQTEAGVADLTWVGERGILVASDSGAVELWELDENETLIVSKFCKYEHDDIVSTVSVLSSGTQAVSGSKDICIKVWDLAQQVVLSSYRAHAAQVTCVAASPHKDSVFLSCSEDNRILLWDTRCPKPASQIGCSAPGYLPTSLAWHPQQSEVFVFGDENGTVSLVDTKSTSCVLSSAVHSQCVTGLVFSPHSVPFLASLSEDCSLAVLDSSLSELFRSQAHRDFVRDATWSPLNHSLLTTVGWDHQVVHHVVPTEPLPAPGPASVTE

Nc1ncnc2c1ncn2[C@@H]1O/C(=C\[C@@H](N)CC[C@H](N)C(=O)O)[C@@H](O)[C@H]1O
IC50 [1]: 0.035 µM

O=C(NC[C@H](O)CN1CCc2ccccc2C1)c1cc(NC2COC2)ncn1
inhibition [2]: Dose-dependent effect

O=C(NC[C@H]1C[C@@H]2CC[N@@]1C[C@@H]2CN1CCC(Cc2ccccc2)CC1)c1ccc2c(c1)OCO2
IC50 [3]: 1500 nM

O=C(CCN1CCc2ccccc2C1)Nc1cccc2ncccc12
IC50 [4]: > 100 µM

CCOC(=O)c1ccc(NC(=O)CCN2CCc3ccccc3C2)cc1
IC50 [4]: > 100 µM

O=C(CCN1CCc2ccccc2C1)Nc1cccc(Cl)c1
IC50 [4]: 42.1 µM

N#Cc1ccccc1NC(=O)CCN1CCc2ccccc2C1
IC50 [4]: 25.6 µM

CC(=O)c1cccc(NC(=O)CCN2CCc3ccccc3C2)c1
IC50 [4]: 51.9 µM

COC(=O)c1ccccc1NC(=O)CCN1CCc2ccccc2C1
IC50 [4]: 31.6 µM

O=C(CCN1CCc2ccccc2C1)Nc1ccc(Oc2ccccc2)cc1
IC50 [4]: > 100 µM

O=C(CCN1CCc2ccccc2C1)Nc1cccc2ccccc12
IC50 [4]: > 100 µM

O=C(CCN1CCc2ccccc2C1)Nc1ccccc1
IC50 [4]: > 100 µM

Cc1cccc(NC(=O)CCN2CCc3ccccc3C2)c1
IC50 [4]: > 100 µM

Nc1ncnc2c1ncn2[C@@H]1O[C@H](C[C@@H](N)CC[C@H](N)C(=O)O)[C@@H](O)[C@H]1O [SINEFUNGIN]
IC50 [1]: 8.6 µM

O=C(CCN1CCc2ccccc2C1)NNC(=O)c1ccccc1
IC50 [4]: 72.7 µM

O=C(CCN1CCc2ccccc2C1)Nc1cccc(F)c1
IC50 [4]: 45.9 µM

Cc1ccc(NC(=O)CCN2CCc3ccccc3C2)c([N+](=O)[O-])c1
IC50 [4]: > 100 µM

Cc1cc([N+](=O)[O-])ccc1NC(=O)CCN1CCc2ccccc2C1
IC50 [4]: > 100 µM

COc1ccc(NC(=O)CCN2CCc3ccccc3C2)cc1
IC50 [4]: > 100 µM

N#Cc1c(Br)cccc1NC(=O)CCN1CCc2ccccc2C1
IC50 [5]: > 200 µM
IC50 [6]: 9.1 µM
Activity [7]: 54.34%
inhibition [8]: Active
inhibition [9]: inactive
Activity [10]: 7.89%
Activity [11]: 13.73%
viability at 16 µM [12]: 66.3%
Activity [13]: 50.53%
Activity [14]: 44.75%
Activity [15]: 4.66%
Activity [16]: 11.75%
Activity [17]: 36.18%
Activity [18]: 37.72%
Kd [19]: 10.8 µM
IC50 [4]: 2.71 µM
inhibition [20]: Active
IC50 [21]: 12.5 µM
Activity [22]: Dose-dependent effect
IC50 [23]: 11.1 µM
IC50 [24]: 16.4 µM
Activity [25]: 9.48%
Activity [26]: 2.93%
Activity [27]: 2.35%
Activity [28]: Dose-dependent effect
viability at 8 µM [29]: 88.1%
Activity [30]: 23.1%
viability at 4 µM [31]: 90.5%
inhibition [2]: Dose-dependent effect
Activity [32]: 41.52%
Activity [33]: 8.76%
IC50 [34]: > 200 µM

Cc1ccc(NC(=O)CCN2CCc3ccccc3C2)cc1
IC50 [4]: > 100 µM

O=C(CCN1CCc2ccccc2C1)Nc1cccc(OC(F)(F)F)c1
IC50 [4]: 63 µM

COC(=O)c1cc(F)c(F)cc1NC(=O)CCN1CCc2ccccc2C1
IC50 [4]: > 100 µM

O=C(CCN1CCc2ccccc2C1)Nc1cccc(Br)c1
IC50 [4]: 18.1 µM

O=C(CCN1CCc2ccccc2C1)Nc1nccc(C(F)(F)F)n1
IC50 [4]: 69.9 µM

COC(=O)c1ccccc1NC(=O)CN1CCc2ccccc2C1
IC50 [4]: 60 µM

COC(=O)c1ccccc1NC(=O)CCCN1CCc2ccccc2C1
IC50 [4]: 87.9 µM
